Assays:
[1] = biological target: T1, Mitogen-activated protein kinase kinase kinase 5 (Homo sapiens, UniProt Q99683); assay: Inhibition of human ASK1 using MBP as substrate incubated for 10 mins prior to ATP addition measured after 20 mins by liquid scintillation counting analysis
T1 sequence (Q99683 whole entry): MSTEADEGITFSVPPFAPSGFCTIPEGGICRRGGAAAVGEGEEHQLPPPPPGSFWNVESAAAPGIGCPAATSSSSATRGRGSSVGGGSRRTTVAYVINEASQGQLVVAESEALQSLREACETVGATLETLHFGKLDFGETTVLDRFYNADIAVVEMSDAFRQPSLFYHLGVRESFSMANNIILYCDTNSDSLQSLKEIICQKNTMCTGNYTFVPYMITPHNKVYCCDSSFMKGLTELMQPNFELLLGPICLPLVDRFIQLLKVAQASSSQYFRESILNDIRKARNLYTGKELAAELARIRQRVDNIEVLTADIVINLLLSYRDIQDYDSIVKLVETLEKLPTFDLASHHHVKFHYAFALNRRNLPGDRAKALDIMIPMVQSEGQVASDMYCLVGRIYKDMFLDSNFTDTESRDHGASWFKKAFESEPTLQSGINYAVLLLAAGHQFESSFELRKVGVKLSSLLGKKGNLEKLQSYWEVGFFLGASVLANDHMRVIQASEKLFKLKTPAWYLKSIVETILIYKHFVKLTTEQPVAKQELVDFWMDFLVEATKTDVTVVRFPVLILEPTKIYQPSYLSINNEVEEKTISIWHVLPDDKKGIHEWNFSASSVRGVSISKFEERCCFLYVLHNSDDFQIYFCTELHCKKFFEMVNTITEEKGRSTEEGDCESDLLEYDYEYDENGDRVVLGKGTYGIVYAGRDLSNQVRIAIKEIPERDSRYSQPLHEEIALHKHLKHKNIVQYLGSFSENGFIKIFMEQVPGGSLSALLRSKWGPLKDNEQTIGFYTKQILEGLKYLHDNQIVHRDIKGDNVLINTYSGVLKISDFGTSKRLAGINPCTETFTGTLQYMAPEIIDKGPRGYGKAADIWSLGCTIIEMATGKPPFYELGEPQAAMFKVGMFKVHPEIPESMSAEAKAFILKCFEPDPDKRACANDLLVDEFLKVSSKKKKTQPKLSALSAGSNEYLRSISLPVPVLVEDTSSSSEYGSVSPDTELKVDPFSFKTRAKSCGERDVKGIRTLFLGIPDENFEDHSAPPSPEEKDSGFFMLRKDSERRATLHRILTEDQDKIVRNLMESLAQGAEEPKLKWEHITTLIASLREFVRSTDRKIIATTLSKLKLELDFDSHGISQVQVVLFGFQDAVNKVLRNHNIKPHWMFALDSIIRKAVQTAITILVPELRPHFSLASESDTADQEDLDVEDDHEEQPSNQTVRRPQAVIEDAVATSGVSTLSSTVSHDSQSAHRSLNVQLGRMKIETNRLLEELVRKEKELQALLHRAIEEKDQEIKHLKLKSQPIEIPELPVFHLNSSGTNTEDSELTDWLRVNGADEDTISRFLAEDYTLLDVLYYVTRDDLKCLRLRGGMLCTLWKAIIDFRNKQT
In short: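 Inhibitor added from a DMSO stock is incubated with enzyme on ice for 10 min. The reaction is started with ATP plus MgCl₂ in MOPS pH 7.2, and labeled and unlabeled ATP are combined.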

[2] = biological target: Hepatocyte growth factor receptor (Homo sapiens) (UniProt P08581); assay: Inhibition of human HGFR using KKKSPGEYVNIEFG as substrate assessed as residual activity at 10 uM incubated for 10 mins prior to ATP addition measured after 20 mins by liquid scintillation counting analysis
Sequence of Hepatocyte growth factor receptor (Homo sapiens) (P08581 whole entry): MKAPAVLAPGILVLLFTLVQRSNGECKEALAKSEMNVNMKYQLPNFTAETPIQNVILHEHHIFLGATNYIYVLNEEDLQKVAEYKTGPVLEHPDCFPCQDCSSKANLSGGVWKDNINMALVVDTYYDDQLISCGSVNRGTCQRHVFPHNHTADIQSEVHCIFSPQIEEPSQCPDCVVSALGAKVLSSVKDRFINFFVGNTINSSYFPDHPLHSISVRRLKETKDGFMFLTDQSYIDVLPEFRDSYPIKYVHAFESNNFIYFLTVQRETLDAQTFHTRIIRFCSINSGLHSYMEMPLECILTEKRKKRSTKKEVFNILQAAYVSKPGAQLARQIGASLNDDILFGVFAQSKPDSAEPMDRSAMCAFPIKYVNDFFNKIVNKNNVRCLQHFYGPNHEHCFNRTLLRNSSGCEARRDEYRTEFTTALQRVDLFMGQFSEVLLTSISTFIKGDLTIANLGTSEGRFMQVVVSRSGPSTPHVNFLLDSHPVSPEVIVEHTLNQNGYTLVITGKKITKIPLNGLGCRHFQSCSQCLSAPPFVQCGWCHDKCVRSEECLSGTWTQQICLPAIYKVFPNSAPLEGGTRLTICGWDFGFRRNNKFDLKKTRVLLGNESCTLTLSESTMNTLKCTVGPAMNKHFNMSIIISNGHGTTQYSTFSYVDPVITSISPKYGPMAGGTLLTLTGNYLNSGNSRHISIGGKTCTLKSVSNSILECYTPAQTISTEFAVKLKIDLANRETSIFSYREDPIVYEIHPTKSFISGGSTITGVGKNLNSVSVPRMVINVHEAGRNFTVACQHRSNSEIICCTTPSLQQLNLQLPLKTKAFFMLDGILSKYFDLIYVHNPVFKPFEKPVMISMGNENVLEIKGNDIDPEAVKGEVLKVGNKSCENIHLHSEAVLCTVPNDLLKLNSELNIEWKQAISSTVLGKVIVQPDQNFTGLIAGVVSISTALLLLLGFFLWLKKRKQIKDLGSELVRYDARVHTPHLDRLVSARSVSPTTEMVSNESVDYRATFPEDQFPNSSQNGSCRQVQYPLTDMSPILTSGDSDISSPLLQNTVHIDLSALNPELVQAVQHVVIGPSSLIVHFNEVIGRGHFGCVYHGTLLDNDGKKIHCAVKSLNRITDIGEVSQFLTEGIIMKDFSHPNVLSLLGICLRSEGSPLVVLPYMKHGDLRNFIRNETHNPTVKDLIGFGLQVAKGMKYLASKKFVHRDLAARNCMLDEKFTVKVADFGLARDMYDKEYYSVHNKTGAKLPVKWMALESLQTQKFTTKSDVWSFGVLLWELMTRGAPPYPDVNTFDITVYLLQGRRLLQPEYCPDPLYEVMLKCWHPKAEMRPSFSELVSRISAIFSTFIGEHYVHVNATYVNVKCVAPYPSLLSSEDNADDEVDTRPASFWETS

[3] = biological target: Angiopoietin-1 receptor (Homo sapiens) (UniProt Q02763); assay: Inhibition of human Tie2 using TK substrate 2 as substrate assessed as residual activity at 10 uM incubated for 10 mins prior to ATP addition measured after 20 mins by liquid scintillation counting analysis
Sequence of Angiopoietin-1 receptor (Homo sapiens) (Q02763 whole entry): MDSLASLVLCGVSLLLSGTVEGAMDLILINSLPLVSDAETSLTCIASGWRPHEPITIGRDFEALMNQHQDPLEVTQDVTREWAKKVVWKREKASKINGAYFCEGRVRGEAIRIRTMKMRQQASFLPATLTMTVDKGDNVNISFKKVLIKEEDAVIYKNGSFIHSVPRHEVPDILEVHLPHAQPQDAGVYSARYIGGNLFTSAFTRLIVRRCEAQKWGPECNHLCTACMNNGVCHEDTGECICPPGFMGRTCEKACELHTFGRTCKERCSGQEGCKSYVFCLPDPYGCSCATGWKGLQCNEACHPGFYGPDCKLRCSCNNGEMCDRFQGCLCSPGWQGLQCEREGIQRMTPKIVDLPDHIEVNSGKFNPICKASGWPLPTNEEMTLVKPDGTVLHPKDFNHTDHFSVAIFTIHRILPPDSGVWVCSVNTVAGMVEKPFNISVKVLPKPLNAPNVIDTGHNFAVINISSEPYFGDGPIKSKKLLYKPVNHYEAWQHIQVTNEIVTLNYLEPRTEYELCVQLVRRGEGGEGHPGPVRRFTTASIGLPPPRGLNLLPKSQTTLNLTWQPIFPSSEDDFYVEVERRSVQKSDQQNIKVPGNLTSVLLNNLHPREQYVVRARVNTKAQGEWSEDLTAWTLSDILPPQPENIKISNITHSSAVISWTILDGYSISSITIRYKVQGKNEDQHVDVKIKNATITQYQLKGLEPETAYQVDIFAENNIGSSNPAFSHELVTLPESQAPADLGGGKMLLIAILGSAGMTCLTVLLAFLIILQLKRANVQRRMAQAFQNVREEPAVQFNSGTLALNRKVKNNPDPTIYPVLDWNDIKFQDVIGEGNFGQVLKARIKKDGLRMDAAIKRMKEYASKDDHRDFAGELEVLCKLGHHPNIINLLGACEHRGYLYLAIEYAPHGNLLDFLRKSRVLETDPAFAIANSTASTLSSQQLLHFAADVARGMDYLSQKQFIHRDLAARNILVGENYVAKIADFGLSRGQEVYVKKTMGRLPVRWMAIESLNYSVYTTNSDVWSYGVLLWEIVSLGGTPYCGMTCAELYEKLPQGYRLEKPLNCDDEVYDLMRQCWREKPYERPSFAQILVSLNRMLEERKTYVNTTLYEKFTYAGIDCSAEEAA

[4] = biological target: T2, Mitogen-activated protein kinase kinase kinase 5 (Homo sapiens) (UniProt Q99683); assay: Inhibition of human ASK1 using MBP as substrate assessed as residual activity at 10 uM incubated for 10 mins prior to ATP addition measured after 20 mins by liquid scintillation counting analysis
T2 sequence (whole entry): T1 sequence (Q99683 whole entry)

[5] = biological target: Fibroblast growth factor receptor 1 (Homo sapiens) (UniProt P11362); assay: Inhibition of human FGFR1 using IGF-IRtide (12 to 527) as substrate assessed as residual activity at 10 uM incubated for 10 mins prior to ATP addition measured after 20 mins by liquid scintillation counting analysis
Sequence of Fibroblast growth factor receptor 1 (Homo sapiens) (P11362 22-822 limits assumed): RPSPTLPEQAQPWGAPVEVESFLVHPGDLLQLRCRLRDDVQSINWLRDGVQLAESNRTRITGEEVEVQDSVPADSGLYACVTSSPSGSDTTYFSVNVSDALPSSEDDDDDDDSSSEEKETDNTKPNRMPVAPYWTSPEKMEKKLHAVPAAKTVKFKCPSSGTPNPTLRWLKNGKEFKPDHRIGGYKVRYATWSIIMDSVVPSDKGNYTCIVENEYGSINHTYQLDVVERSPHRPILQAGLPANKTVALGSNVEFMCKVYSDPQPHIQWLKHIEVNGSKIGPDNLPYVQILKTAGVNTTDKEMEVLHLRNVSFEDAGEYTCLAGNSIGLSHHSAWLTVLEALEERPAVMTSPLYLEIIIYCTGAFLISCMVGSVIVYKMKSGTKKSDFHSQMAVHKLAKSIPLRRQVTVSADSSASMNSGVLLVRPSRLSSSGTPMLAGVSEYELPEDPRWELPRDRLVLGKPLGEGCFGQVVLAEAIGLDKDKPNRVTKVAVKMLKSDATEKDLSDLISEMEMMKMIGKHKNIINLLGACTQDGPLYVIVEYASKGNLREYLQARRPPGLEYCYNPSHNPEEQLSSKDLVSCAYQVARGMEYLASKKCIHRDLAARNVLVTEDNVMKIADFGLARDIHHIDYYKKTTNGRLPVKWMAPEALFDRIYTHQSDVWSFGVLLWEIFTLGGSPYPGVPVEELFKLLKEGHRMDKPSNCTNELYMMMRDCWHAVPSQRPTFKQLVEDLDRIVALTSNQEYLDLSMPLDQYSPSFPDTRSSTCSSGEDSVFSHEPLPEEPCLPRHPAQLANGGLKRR

[6] = biological target: T3, Aurora kinase A (Homo sapiens) (UniProt O14965); assay: Inhibition of human Aurora A using Kemptide as substrate assessed as residual activity at 10 uM incubated for 10 mins prior to ATP addition measured after 20 mins by liquid scintillation counting analysis
T3 sequence (whole entry): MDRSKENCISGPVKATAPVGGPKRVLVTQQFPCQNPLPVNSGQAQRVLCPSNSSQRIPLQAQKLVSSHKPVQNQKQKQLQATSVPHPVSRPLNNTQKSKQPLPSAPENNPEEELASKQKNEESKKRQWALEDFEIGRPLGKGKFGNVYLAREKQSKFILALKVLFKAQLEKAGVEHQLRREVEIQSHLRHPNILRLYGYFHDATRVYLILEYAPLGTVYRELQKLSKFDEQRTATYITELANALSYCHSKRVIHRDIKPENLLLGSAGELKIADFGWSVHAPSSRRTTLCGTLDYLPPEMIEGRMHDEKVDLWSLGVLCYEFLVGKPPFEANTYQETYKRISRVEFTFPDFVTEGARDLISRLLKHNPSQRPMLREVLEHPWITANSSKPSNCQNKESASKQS

[7] = biological target: Mitogen-activated protein kinase 10 (Homo sapiens) (UniProt P53779); assay: Inhibition of human JNK3 using JNK3tide as substrate assessed as residual activity at 10 uM incubated for 10 mins prior to ATP addition measured after 20 mins by liquid scintillation counting analysis
Sequence of Mitogen-activated protein kinase 10 (Homo sapiens) (P53779 whole entry): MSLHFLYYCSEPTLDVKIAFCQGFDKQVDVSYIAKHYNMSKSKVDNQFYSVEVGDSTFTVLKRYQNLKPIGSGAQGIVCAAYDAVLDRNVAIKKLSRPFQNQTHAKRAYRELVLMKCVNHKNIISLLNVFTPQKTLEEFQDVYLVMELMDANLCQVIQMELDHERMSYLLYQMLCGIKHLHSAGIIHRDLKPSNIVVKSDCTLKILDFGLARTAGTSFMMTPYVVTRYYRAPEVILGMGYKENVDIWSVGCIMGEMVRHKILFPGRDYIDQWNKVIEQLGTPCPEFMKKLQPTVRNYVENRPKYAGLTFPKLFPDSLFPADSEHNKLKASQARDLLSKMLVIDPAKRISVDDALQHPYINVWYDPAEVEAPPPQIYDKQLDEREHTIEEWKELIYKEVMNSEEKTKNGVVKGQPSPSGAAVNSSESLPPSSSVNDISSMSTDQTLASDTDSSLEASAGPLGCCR

[8] = biological target: Casein kinase II (Homo sapiens) (UniProt P67870+P68400+P19784); assay: Inhibition of human CK2 using RRRDDDSDDD as substrate assessed as residual activity at 10 uM incubated for 10 mins prior to ATP addition measured after 20 mins by liquid scintillation counting analysis; type: protein-complex assay

SMILES | IC50 [1] | further results
CCOC(=O)c1ccc(-c2ccc(/C=C3\SC(=S)N(C(CC(=O)O)C(C)=O)C3=O)o2)cc1 (stereo not drawn) | 0.8 µM | –
O=C(O)CN1C(=O)/C(=C/c2ccco2)SC1=S | > 33 µM | –
O=C(O)CC(C(=O)O)N1C(=O)/C(=C/c2ccc(-c3c(Cl)cccc3Cl)o2)SC1=S (stereo not drawn) | 1 µM | –
O=C1NC(=S)S/C1=C\c1ccc(-c2ccccc2[N+](=O)[O-])o1 | > 33 µM | –
O=C(O)CCN1C(=O)/C(=C/c2ccc(-c3ccccc3Cl)o2)SC1=S | 0.75 µM | –
O=C1NC(=S)S/C1=C\c1cccnc1 | > 33 µM | –
CCCC(C(=O)O)N1C(=O)/C(=C/c2ccc(-c3ccc(Cl)c(Cl)c3)o2)SC1=S (stereo not drawn) | 3.9 µM | –
O=C1/C(=C/c2ccc(Cl)cc2Cl)SC(=S)N1Nc1ccccc1 | > 33 µM | –
O=C1NC(=S)S/C1=C\c1cccc(Br)c1 | > 33 µM | –
O=C(O)CCCCCN1C(=O)/C(=C/c2ccc(-c3ccccc3Cl)o2)SC1=S | 0.5 µM | –
CCc1ccc(-c2ccc(/C=C3\SC(=S)N(C(CC(=O)O)C(=O)O)C3=O)o2)cc1 (stereo not drawn) | 1.8 µM | –
O=C(O)CCN1C(=O)/C(=C/c2ccc(-c3ccc([N+](=O)[O-])cc3)o2)SC1=S | 0.65 µM | –
O=C(O)CCCN1C(=O)/C(=C/c2ccc(-c3ccccc3F)o2)SC1=S | 3 µM | –
CCCC(C(=O)O)N1C(=O)/C(=C/c2ccc(-c3ccc(Br)cc3)o2)SC1=S (stereo not drawn) | 0.5 µM | –
COC(=O)c1ccc(/C=C2\SC(=S)N(c3ccc(O)c(C(=O)O)c3)C2=O)cc1 | > 33 µM | –
O=C1/C(=C/c2ccc(-c3ccc(Br)cc3)o2)SC(=S)N1c1cccc(O)c1 | 2 µM | –
CSCCC(C(=O)O)N1C(=O)/C(=C/c2ccc(-c3ccc(Cl)c(Cl)c3)o2)SC1=S (stereo not drawn) | 0.75 µM | –
COC(=O)CCCN1C(=O)/C(=C/c2ccc(-c3ccc(Br)cc3)o2)SC1=S | > 33 µM | –
CCC(C(=O)O)N1C(=O)/C(=C/c2ccc(-c3cccc(Cl)c3)o2)SC1=S (stereo not drawn) | 0.75 µM | –
O=C(O)CCCCCN1C(=O)/C(=C/c2ccc(-c3cccc(C(F)(F)F)c3)o2)SC1=S | 0.5 µM | –

SMILES | IC50 [1] | further results
O=C1/C(=C/c2ccco2)SC(=S)N1c1cccnc1 | > 33 µM | –
O=C(O)CCN1C(=O)/C(=C/c2ccc(-c3cccc(Cl)c3)o2)SC1=S | 1 µM | –
CCC(C(=O)O)N1C(=O)/C(=C/c2ccc(-c3ccc(Br)cc3)o2)SC1=S (stereo not drawn) | 0.5 µM | –
O=C(O)c1ccc(N2C(=O)/C(=C/c3cccnc3)SC2=S)cc1 | > 33 µM | –
O=C(O)CCCN1C(=O)/C(=C/c2ccc(-c3c(Cl)cccc3Cl)o2)SC1=S | 0.5 µM | –
O=C(O)CCCN1C(=O)/C(=C/c2ccc(-c3cc(Cl)ccc3Cl)o2)SC1=S | 0.35 µM | –
O=C(O)CCCN1C(=O)/C(=C/c2ccc(-c3ccc(Br)cc3)o2)SC1=S | 0.2 µM | Activity [2]: 51%; Activity [3]: 28%; Activity [4]: 3%; Activity [5]: 10%; Activity [6]: 100%; Activity [7]: 92%; Activity [8]: 28%
CCCC(C(=O)O)N1C(=O)/C(=C/c2ccc(-c3ccc([N+](=O)[O-])cc3)o2)SC1=S (stereo not drawn) | 1.8 µM | –
O=C(O)CN1C(=O)/C(=C/c2ccncc2)SC1=S | > 33 µM | –
O=C(O)CCCN1C(=O)/C(=C/c2ccc(-c3cccc(Cl)c3)o2)SC1=S | 0.35 µM | –
O=C1/C(=C/c2ccc(-c3ccc(Cl)c(Cl)c3)o2)SC(=S)N1c1ccc(F)cc1 | > 33 µM | –
O=C(O)CN1C(=O)/C(=C/c2ccc(-c3ccccc3Cl)o2)SC1=S | 1.25 µM | –
O=C(O)CC(C(=O)O)N1C(=O)/C(=C/c2ccc(-c3ccc(Br)cc3)o2)SC1=S (stereo not drawn) | 2.8 µM | –
O=C(O)CCN1C(=O)/C(=C/c2ccc(-c3ccccc3F)o2)SC1=S | 0.3 µM | Activity [2]: 32%; Activity [3]: 44%; Activity [4]: 2.5%; Activity [5]: 22%; Activity [6]: 39%; Activity [7]: 87%; Activity [8]: 56%
CCC(C(=O)O)N1C(=O)/C(=C/c2ccc(-c3cc(Cl)ccc3Cl)o2)SC1=S (stereo not drawn) | 0.5 µM | –
O=C(O)C(Cc1ccccc1)N1C(=O)/C(=C/c2ccncc2)SC1=S (stereo not drawn) | > 33 µM | –
COC(=O)CCCN1C(=O)/C(=C/c2ccc(-c3ccccc3F)o2)SC1=S | > 33 µM | –
O=C(O)CCCCCN1C(=O)/C(=C/c2ccc(-c3ccc(Br)cc3)o2)SC1=S | 0.2 µM | Activity [2]: 7%; Activity [3]: 46%; Activity [4]: 3%; Activity [5]: 5%; Activity [6]: 21%; Activity [7]: 65%; Activity [8]: 34%
O=C(O)CCCN1C(=O)/C(=C/c2ccc(-c3ccccc3Cl)o2)SC1=S | 0.3 µM | Activity [2]: 25%; Activity [3]: 22%; Activity [4]: 3.5%; Activity [5]: 16%; Activity [6]: 14%; Activity [7]: 41%; Activity [8]: 15%
O=C(O)CN1C(=O)/C(=C/c2ccc(-c3ccccc3F)o2)SC1=S | 3 µM | –

— ChEMBL document CHEMBL2346522, “Rational design of apoptosis signal-regulating kinase 1 inhibitors: discovering novel structural scaffold” (Eur J Med Chem, 2013)
